# Assay results as given in ChEMBL document CHEMBL4130351, “Novel pyrazolopyrimidines: Synthesis, in vitro cytotoxic activity and mechanistic investigation” (Eur J Med Chem, 2017).
# How the values were obtained:
# HepG2 [1] = test: Cytotoxicity against human HepG2 cells assessed as reduction in cell viability after 72 hrs by MTT assay; type: functional, cell-based; conditions: HepG2, 72 h
# Procedure, shortened: (§1)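 MCF-7 and HepG2 cells in exponential growth were trypsinized and seeded at 1000–2000 cells/well, then incubated 24 h at 37 °C. Compound exposure was 72 h at 0.1, 10, 100 and 1000 μM. Cells took up 5% MTT for 2 h, and formazan was dissolved in acidified isopropanol for 30 min at room temperature. A570 was read, viability expressed as % of control, and IC50 obtained by curve fitting.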
# MCF7 [2] = test: Cytotoxicity against human MCF7 cells assessed as reduction in cell viability after 72 hrs by MTT assay; type: functional, cell-based; conditions: MCF7, 72 h; procedure, shortened: as §1
# [3] = target: Cyclin-dependent kinase 2 (Homo sapiens) (UniProt P24941); test: Inhibition of CDK2 (unknown origin) at 0.1 uM by CDKN2A antibody-based spectrophotometry
# Procedure, shortened: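 Sandwich enzyme immunoassay using a plate pre-coated with CDKN2A-specific antibody. Detection used a biotinylated anti-CDKN2A antibody, then avidin-HRP and substrate; the reaction was stopped and read at 450 nm. Compound levels tested were 0.004, 0.02, 0.1, 0.4 and 0.5 ug/mL, reported as % inhibition. IC50 was derived by Boltzmann sigmoidal nonlinear regression.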
# HepG2 [4] = test: Induction of apoptosis in human HepG2 cells at 0.4 uM after 48 hrs by Annexin V/propidium iodide double staining-based flow cytometry (reference value: 0.84%); type: functional
# Procedure, shortened: (§2)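 MCF-7 exposed at 1.4 μM or HepG2 at 0.4 μM for 24 or 48 h. Cells were collected in PBS, fixed in ice-cold 70% ethanol, washed, then resuspended in PI staining solution containing 0.1 mg/mL RNase plus PE-Annexin V. Staining was 10 min in the dark at 37 °C, followed by FACSCalibur flow cytometry.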
# HepG2 [5] = test: Induction of apoptosis in human HepG2 cells assessed as early apoptotic cells at 0.4 uM after 24 hrs by Annexin V/propidium iodide double staining-based flow cytometry (reference value: 0.61 %); type: functional; procedure, shortened: as §2
# HepG2 [6] = test: Induction of apoptosis in human HepG2 cells assessed as viable cells at 0.4 uM after 48 hrs by Annexin V/propidium iodide double staining-based flow cytometry (reference value: 99.16 %); type: functional; conditions: HepG2, 48 h, read-out: Activity; procedure, shortened: as §2
# [7] = target: Cyclin-dependent kinase 2 (Homo sapiens) (UniProt P24941); test: Inhibition of CDK2 (unknown origin) at 0.02 uM by CDKN2A antibody-based spectrophotometry
# HepG2 [8] = test: Cell cycle arrest in human HepG2 cells assessed as accumulation at G0/G1 phase at 0.4 uM after 24 hrs by propidium iodide staining-based flow cytometry (reference value: 73.11%); type: functional
# HepG2 [9] = test: Cell cycle arrest in human HepG2 cells assessed as accumulation at G0/G1 phase at 0.4 uM after 48 hrs by propidium iodide staining-based flow cytometry (reference value: 73.11%); type: functional
# HepG2 [10] = test: Induction of apoptosis in human HepG2 cells assessed as late apoptotic cells at 0.4 uM after 48 hrs by Annexin V/propidium iodide double staining-based flow cytometry (reference value: 0.14 %); type: functional; procedure, shortened: as §2
# HepG2 [11] = test: Induction of apoptosis in human HepG2 cells assessed as viable cells at 0.4 uM after 24 hrs by Annexin V/propidium iodide double staining-based flow cytometry (reference value: 99.16 %); type: functional; conditions: HepG2, 24 h, read-out: Activity; procedure, shortened: as §2
# HepG2 [12] = test: Induction of apoptosis in human HepG2 cells at 0.4 uM after 24 hrs by Annexin V/propidium iodide double staining-based flow cytometry (reference value: 0.84%); type: functional; procedure, shortened: as §2
# HepG2 [13] = test: Induction of apoptosis in human HepG2 cells assessed as necrotic cells at 0.4 uM after 24 hrs by Annexin V/propidium iodide double staining-based flow cytometry (reference value: 0.09 %); type: functional; procedure, shortened: as §2
# HepG2 [14] = test: Cell cycle arrest in human HepG2 cells assessed as accumulation at S phase at 0.4 uM after 48 hrs by propidium iodide staining-based flow cytometry (reference value: 21.69%); type: functional
# [15] = target: Cyclin-dependent kinase 2 (Homo sapiens) (UniProt P24941); test: Inhibition of CDK2 (unknown origin) at 0.004 uM by CDKN2A antibody-based spectrophotometry
# HepG2 [16] = test: Induction of apoptosis in human HepG2 cells assessed as caspase-3 activation at 0.4 uM after 10 mins by ELISA relative to control; type: functional
# Procedure, shortened: (§3)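 MCF-7 treated at 1.4 μM or HepG2 at 0.4 μM. Cells were trypsinized, rinsed in PBS, pelleted (105–106 cells) and resuspended in 1 mL PBS. Lysis was by three freeze/thaw cycles, followed by a 1500×g spin for 10 min at 2–8 °C. Active caspase-3 (cleaved at Asp175/Ser176) in the lysate was quantified by sandwich ELISA with an anti-rabbit HRP step, read at 450 nm, in pg/mL against control.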
# HepG2 [17] = test: Cell cycle arrest in human HepG2 cells assessed as accumulation at G2/M phase at 0.4 uM after 48 hrs by propidium iodide staining-based flow cytometry (reference value: 4.36%); type: functional
# HepG2 [18] = test: Induction of apoptosis in human HepG2 cells assessed as early apoptotic cells at 0.4 uM after 48 hrs by Annexin V/propidium iodide double staining-based flow cytometry (reference value: 0.61 %); type: functional; procedure, shortened: as §2
# HepG2 [19] = test: Cell cycle arrest in human HepG2 cells assessed as accumulation at S phase at 0.4 uM after 24 hrs by propidium iodide staining-based flow cytometry (reference value: 21.69%); type: functional
# [20] = target: Cyclin-dependent kinase inhibitor 1B (Homo sapiens) (UniProt P46527); test: Activation of human P27kip1 at 0.40 uM using TMB as substrate by ELISA (reference value: 0%)
# Chain of Cyclin-dependent kinase inhibitor 1B (Homo sapiens) (P46527 whole entry): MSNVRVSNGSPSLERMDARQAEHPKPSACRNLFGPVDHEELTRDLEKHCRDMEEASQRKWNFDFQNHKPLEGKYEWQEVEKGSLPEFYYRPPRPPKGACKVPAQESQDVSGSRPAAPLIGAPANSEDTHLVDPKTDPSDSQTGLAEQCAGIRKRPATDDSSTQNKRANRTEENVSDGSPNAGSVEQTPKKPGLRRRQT
# Procedure, shortened: (§4)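 Sandwich ELISAs on treated cells for p21Cip1 and p27Kip1: antibody-coated wells, detecting antibody, then HRP conjugate, with incubation and washing between steps. TMB substrate, reaction stopped, absorbance read at 450 nm. Output is residual concentration in pg/mL, expressed as % activation over untreated control.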
# HepG2 [21] = test: Induction of apoptosis in human HepG2 cells assessed as necrotic cells at 0.4 uM after 48 hrs by Annexin V/propidium iodide double staining-based flow cytometry (reference value: 0.09 %); type: functional; procedure, shortened: as §2
# [22] = target: Cyclin-dependent kinase 2 (Homo sapiens) (UniProt P24941); test: Inhibition of CDK2 (unknown origin) at 0.5 uM by CDKN2A antibody-based spectrophotometry
# HepG2 [23] = test: Induction of apoptosis in human HepG2 cells assessed as late apoptotic cells at 0.4 uM after 24 hrs by Annexin V/propidium iodide double staining-based flow cytometry (reference value: 0.14 %); type: functional; procedure, shortened: as §2
# [24] = target: Cyclin-dependent kinase inhibitor 1 (Homo sapiens) (UniProt P38936); test: Activation of human P21cip1 at 0.40 uM using TMB as substrate by ELISA (reference value: 0%); procedure, shortened: as §4
# Chain of Cyclin-dependent kinase inhibitor 1 (Homo sapiens) (P38936 whole entry): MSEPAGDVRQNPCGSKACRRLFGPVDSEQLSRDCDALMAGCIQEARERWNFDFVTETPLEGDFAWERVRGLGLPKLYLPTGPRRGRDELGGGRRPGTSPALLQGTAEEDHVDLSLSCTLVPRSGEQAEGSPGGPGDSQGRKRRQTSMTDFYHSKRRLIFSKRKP
# HepG2 [25] = test: Cell cycle arrest in human HepG2 cells assessed as accumulation at G2/M phase at 0.4 uM after 24 hrs by propidium iodide staining-based flow cytometry (reference value: 4.36%); type: functional
# [26] = target: Cyclin-dependent kinase 2 (Homo sapiens) (UniProt P24941); test: Inhibition of CDK2 (unknown origin) at 0.4 uM by CDKN2A antibody-based spectrophotometry
# MCF7 [27] = test: Cell cycle arrest in human MCF7 cells assessed as accumulation at S phase at 1.4 uM after 24 hrs by propidium iodide staining-based flow cytometry (reference value: 22.45%); type: functional
# MCF7 [28] = test: Cell cycle arrest in human MCF7 cells assessed as accumulation at S phase at 1.4 uM after 48 hrs by propidium iodide staining-based flow cytometry (reference value: 22.45%); type: functional
# MCF7 [29] = test: Induction of apoptosis in human MCF7 cells assessed as late apoptotic cells at 1.4 uM after 24 hrs by Annexin V/propidium iodide double staining-based flow cytometry (reference value: 0.18 %); type: functional; procedure, shortened: as §2
# MCF7 [30] = test: Induction of apoptosis in human MCF7 cells assessed as early apoptotic cells at 1.4 uM after 48 hrs by Annexin V/propidium iodide double staining-based flow cytometry (reference value: 0.39 %); type: functional; procedure, shortened: as §2
# MCF7 [31] = test: Induction of apoptosis in human MCF7 cells at 1.4 uM after 24 hrs by Annexin V/propidium iodide double staining-based flow cytometry (reference value: 0.62%); type: functional; procedure, shortened: as §2
# MCF7 [32] = test: Induction of apoptosis in human MCF7 cells assessed as late apoptotic cells at 1.4 uM after 48 hrs by Annexin V/propidium iodide double staining-based flow cytometry (reference value: 0.18 %); type: functional; procedure, shortened: as §2
# MCF7 [33] = test: Cell cycle arrest in human MCF7 cells assessed as accumulation at G0/G1 phase at 1.4 uM after 24 hrs by propidium iodide staining-based flow cytometry (reference value: 71.70%); type: functional
# MCF7 [34] = test: Cell cycle arrest in human MCF7 cells assessed as accumulation at G2/M phase at 1.4 uM after 24 hrs by propidium iodide staining-based flow cytometry (reference value: 5.23%); type: functional
# MCF7 [35] = test: Induction of apoptosis in human MCF7 cells assessed as early apoptotic cells at 1.4 uM after 24 hrs by Annexin V/propidium iodide double staining-based flow cytometry (reference value: 0.39 %); type: functional; procedure, shortened: as §2
# MCF7 [36] = test: Induction of apoptosis in human MCF7 cells assessed as necrotic cells at 1.4 uM after 24 hrs by Annexin V/propidium iodide double staining-based flow cytometry (reference value: 0.05 %); type: functional; procedure, shortened: as §2
# MCF7 [37] = test: Induction of apoptosis in human MCF7 cells assessed as necrotic cells at 1.4 uM after 48 hrs by Annexin V/propidium iodide double staining-based flow cytometry (reference value: 0.05 %); type: functional; procedure, shortened: as §2
# MCF7 [38] = test: Induction of apoptosis in human MCF7 cells assessed as viable cells at 1.4 uM after 48 hrs by Annexin V/propidium iodide double staining-based flow cytometry (reference value: 99.38 %); type: functional; conditions: MCF7, 48 h, read-out: Activity; procedure, shortened: as §2
# MCF7 [39] = test: Cell cycle arrest in human MCF7 cells assessed as accumulation at G0/G1 phase at 1.4 uM after 48 hrs by propidium iodide staining-based flow cytometry (reference value: 71.70%); type: functional
# MCF7 [40] = test: Induction of apoptosis in human MCF7 cells at 1.4 uM after 48 hrs by Annexin V/propidium iodide double staining-based flow cytometry (reference value: 0.62%); type: functional; procedure, shortened: as §2
# MCF7 [41] = test: Induction of apoptosis in human MCF7 cells assessed as viable cells at 1.4 uM after 24 hrs by Annexin V/propidium iodide double staining-based flow cytometry (reference value: 99.38 %); type: functional; conditions: MCF7, 24 h, read-out: Activity; procedure, shortened: as §2
# MCF7 [42] = test: Induction of apoptosis in human MCF7 cells assessed as caspase-3 activation at 1.4 uM after 10 mins by ELISA relative to control; type: functional; procedure, shortened: as §3
# MCF7 [43] = test: Cell cycle arrest in human MCF7 cells assessed as accumulation at G2/M phase at 1.4 uM after 48 hrs by propidium iodide staining-based flow cytometry (reference value: 5.23%); type: functional
structure (smiles),measurement,setting,value
COc1ccc(-c2nc3c(cnn3-c3ccc(S(N)(=O)=O)cc3)c(=O)[nH]2)cc1OC,IC50,HepG2 [1],> 100 µM
same,IC50,MCF7 [2],> 100 µM
N=c1[nH]c(=O)[nH]c2c1cnn2-c1ccc(S(N)(=O)=O)cc1,inhibition,[3],53.1%
same,Activity,HepG2 [4],16.71%
same,Activity,HepG2 [5],7.64%
same,viability at 0.4 µM,HepG2 [6],83.3%
same,inhibition,[7],39%
same,Activity,HepG2 [8],36.55%
same,Activity,HepG2 [9],9.62%
same,IC50,HepG2 [1],0.4 µM
same,Activity,HepG2 [10],5.92%
same,viability at 0.4 µM,HepG2 [11],86.3%
same,Activity,HepG2 [12],13.92%
same,Activity,HepG2 [13],1.29%
same,Activity,HepG2 [14],24.67%
same,inhibition,[15],12.6%
same,fold change (FC),HepG2 [16],36
same,Activity,HepG2 [17],48.91%
same,Activity,HepG2 [18],9.76%
same,Activity,HepG2 [19],25.66%
same,Activity,[20],8.5%
same,IC50,MCF7 [2],> 100 µM
same,Activity,HepG2 [21],1.03%
same,inhibition,[22],81.8%
same,Activity,HepG2 [23],4.79%
same,Activity,[24],10.1%
same,Activity,HepG2 [25],23.78%
same,inhibition,[26],68.8%
Nc1ncnc2c1cnn2-c1ccc(S(N)(=O)=O)cc1,IC50,HepG2 [1],95.5 µM
same,IC50,MCF7 [2],40.7 µM
COc1ccc(-c2nc3c(cnn3-c3ccc(S(N)(=O)=O)cc3)c(=O)[nH]2)cc1,Activity,MCF7 [27],27.92%
same,Activity,MCF7 [28],16.09%
same,Activity,MCF7 [29],2.58%
same,Activity,MCF7 [30],6.49%
same,Activity,MCF7 [31],7.38%
same,Activity,MCF7 [32],3.64%
same,Activity,MCF7 [33],64.7%
same,Activity,MCF7 [34],0%
same,IC50,HepG2 [1],> 100 µM
same,Activity,MCF7 [35],4.39%
same,Activity,MCF7 [36],0.41%
same,Activity,MCF7 [37],1.48%
same,viability at 1.4 µM,MCF7 [38],88.4%
same,IC50,MCF7 [2],1.4 µM
same,Activity,MCF7 [39],72.3%
same,Activity,MCF7 [40],11.61%
same,viability at 1.4 µM,MCF7 [41],72.6%
same,fold change (FC),MCF7 [42],32
same,Activity,MCF7 [43],0%
NS(=O)(=O)c1ccc(-n2ncc3c(=O)[nH]c(-c4ccccc4)nc32)cc1,IC50,HepG2 [1],77.6 µM
same,IC50,MCF7 [2],> 100 µM
NS(=O)(=O)c1ccc(-n2ncc3c(=O)[nH]c(-c4ccc(F)cc4)nc32)cc1,IC50,HepG2 [1],2.66 µM
same,IC50,MCF7 [2],38 µM
